Measurements from ChEMBL document CHEMBL1145069, “Stereospecific synthesis of 5-substituted 2-bisarylthiocyclopentane carboxylic acids as specific matrix metalloproteinase inhibitors” (J Med Chem, 2003).
Where “and” joins values, the source holds several entries; their conditions need not be identical. Equal entries are not always repeated.

Legend:
[1] = molecular target: Collagenase 3 (Homo sapiens, UniProt P45452); assay: Inhibitory activity against matrix metalloprotease-13 (MMP13)
[2] = species: Rattus norvegicus; assay: In vitro metabolic stability and first pass metabolism was evaluated in rat hepatic microsomes; assay type: ADME, Liver
[3] = molecular target: Matrix metalloproteinase-9 (Homo sapiens, UniProt P14780); assay: Inhibitory activity against matrix metalloprotease-9 (MMP9)
[4] = species: Homo sapiens; assay: In vitro metabolic stability and first pass metabolism was evaluated in human hepatic microsomes; assay type: ADME, Liver
[5] = test system: Mus musculus; assay: Tested for antitumor activity in mice against B16F10 melanoma measured as reduction in number of metastases at 200 mg/kg (ip); assay type: functional
How it was run: (§1)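 B16-F10 cells passaged in vitro, then 2×10^5 cells per mouse injected into the tail vein of B6D2F1 mice in PBS with 0.5% foetal calf serum. 7 mice per group. Dosing i.p. or p.o. 1 h before inoculation, then daily for 3 days (four doses). Lungs collected on day 11 and fixed in Bouin's fluid. Metastases per lung (total and ≥1 mm) given as % of control mean.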

[6] = molecular target: T1, Interstitial collagenase (Homo sapiens, UniProt P03956); assay: Inhibitory activity against matrix metalloprotease-1 (MMP1)
T1 sequence (P03956 whole entry): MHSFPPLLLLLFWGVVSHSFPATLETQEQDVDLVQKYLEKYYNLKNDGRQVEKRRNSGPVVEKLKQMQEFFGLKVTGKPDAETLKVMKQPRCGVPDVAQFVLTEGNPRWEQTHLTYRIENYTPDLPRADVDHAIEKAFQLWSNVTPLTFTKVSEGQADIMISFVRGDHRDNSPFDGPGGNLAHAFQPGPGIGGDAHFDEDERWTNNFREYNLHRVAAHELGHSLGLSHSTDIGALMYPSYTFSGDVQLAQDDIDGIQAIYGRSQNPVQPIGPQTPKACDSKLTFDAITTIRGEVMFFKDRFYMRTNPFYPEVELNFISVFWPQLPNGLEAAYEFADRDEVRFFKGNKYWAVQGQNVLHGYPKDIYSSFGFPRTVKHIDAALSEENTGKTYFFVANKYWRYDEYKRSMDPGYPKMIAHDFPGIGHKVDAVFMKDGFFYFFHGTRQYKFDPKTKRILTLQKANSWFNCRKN

[7] = molecular target: Stromelysin-1 (Homo sapiens, UniProt P08254); assay: Inhibitory activity against matrix metalloprotease-3 (MMP3)
[8] = molecular target: 72 kDa type IV collagenase (Homo sapiens, UniProt P08253); assay: Inhibitory activity against matrix metalloprotease-2 (MMP2)
[9] = test system: Mus musculus; assay: Tested for antitumor activity in mice against B16F10 melanoma measured as reduction in number of metastases at 100 mg/kg (ip); assay type: functional; how it was run: as §1
[10] = species: Homo sapiens; assay: In vitro absorption was measured in Caco-2 cell; assay type: ADME
[11] = In vivo maximum plasma concentration was determined in mice after 50 mg/kg (po) administration; assay type: ADME, organism-based; design: route oral, dose 50 mg/kg; settings: mouse
[12] = In vivo half life in mice after 50 mg/kg (po) administration; assay type: ADME, organism-based; design: dose 50 mg/kg; settings: mouse
[13] = Bioavailability in mouse (dose 50 mg/kg i.p.); assay type: ADME, organism-based; settings: in vivo, ip
[14] = In vivo maximum plasma concentration was determined in mice after 5 mg/kg (iv) administration; assay type: ADME, organism-based; design: route intravenous, dose 5 mg/kg; settings: mouse
[15] = test system: Mus musculus; assay: Tested for antitumor activity in mice against B16F10 melanoma measured as reduction in number of metastases at 100 mg/kg (po); assay type: functional; how it was run: as §1
[16] = In vivo maximum plasma concentration was determined in mice after 50 mg/kg (ip) administration; assay type: ADME, organism-based; design: route intraperitoneal, dose 50 mg/kg; settings: mouse
[17] = In vivo half life in mice after 5 mg/kg (iv) administration; assay type: ADME, organism-based; design: dose 5 mg/kg; settings: mouse
[18] = Bioavailability in mouse (dose 50 mg/kg p.o.); assay type: ADME, organism-based; settings: in vivo, po
[19] = In vivo half life in mice after 50 mg/kg (ip) administration; assay type: ADME, organism-based; design: dose 50 mg/kg; settings: mouse
[20] = test system: Mus musculus; assay: Tested for antitumor activity in mice against B16F10 melanoma measured as reduction in number of metastases at 200 mg/kg (po); assay type: functional; how it was run: as §1
[21] = Bioavailability determined; assay type: ADME, organism-based; settings: eutheria, in vivo
[22] = test system: Mus musculus; assay: Tested for antitumor activity in mice against B16F10 melanoma measured as reduction in number of metastases at 50 mg/kg (ip); assay type: functional; how it was run: as §1
[23] = test system: Mus musculus; assay: Tested for antitumor activity in mice against B16F10 melanoma measured as reduction in number of metastases at 25 mg/kg (ip); assay type: functional; how it was run: as §1

Chain of 72 kDa type IV collagenase (P08253 whole entry): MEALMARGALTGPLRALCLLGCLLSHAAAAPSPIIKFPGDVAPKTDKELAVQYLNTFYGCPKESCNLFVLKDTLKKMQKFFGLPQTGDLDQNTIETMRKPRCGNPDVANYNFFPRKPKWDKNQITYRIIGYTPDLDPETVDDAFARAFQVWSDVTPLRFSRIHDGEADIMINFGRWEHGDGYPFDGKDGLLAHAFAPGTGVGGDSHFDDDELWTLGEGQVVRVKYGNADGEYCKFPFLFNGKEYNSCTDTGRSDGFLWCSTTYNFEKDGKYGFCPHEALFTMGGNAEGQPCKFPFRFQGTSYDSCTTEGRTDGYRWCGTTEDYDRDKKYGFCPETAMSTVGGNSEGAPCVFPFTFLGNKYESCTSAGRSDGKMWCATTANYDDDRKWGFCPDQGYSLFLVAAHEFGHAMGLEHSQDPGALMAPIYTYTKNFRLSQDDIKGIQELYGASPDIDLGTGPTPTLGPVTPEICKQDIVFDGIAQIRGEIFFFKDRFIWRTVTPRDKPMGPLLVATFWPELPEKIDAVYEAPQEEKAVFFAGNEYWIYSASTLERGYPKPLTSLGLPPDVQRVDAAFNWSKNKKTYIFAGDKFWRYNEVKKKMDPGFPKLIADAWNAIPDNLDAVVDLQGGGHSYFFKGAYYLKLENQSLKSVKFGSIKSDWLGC
Chain of Stromelysin-1 (P08254 whole entry): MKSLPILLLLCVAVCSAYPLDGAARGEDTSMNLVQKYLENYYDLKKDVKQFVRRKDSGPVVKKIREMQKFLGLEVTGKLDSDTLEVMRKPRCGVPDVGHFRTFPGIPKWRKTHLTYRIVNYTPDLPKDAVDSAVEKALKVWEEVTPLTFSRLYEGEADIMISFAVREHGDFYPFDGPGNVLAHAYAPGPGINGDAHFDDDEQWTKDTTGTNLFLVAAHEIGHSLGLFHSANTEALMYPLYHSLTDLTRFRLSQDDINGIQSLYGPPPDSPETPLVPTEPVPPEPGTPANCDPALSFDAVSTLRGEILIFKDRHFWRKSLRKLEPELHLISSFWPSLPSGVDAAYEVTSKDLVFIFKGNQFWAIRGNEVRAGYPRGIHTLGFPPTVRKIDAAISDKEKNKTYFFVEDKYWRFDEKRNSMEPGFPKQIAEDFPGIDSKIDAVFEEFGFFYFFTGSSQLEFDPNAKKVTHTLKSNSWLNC
Chain of Matrix metalloproteinase-9 (P14780 whole entry): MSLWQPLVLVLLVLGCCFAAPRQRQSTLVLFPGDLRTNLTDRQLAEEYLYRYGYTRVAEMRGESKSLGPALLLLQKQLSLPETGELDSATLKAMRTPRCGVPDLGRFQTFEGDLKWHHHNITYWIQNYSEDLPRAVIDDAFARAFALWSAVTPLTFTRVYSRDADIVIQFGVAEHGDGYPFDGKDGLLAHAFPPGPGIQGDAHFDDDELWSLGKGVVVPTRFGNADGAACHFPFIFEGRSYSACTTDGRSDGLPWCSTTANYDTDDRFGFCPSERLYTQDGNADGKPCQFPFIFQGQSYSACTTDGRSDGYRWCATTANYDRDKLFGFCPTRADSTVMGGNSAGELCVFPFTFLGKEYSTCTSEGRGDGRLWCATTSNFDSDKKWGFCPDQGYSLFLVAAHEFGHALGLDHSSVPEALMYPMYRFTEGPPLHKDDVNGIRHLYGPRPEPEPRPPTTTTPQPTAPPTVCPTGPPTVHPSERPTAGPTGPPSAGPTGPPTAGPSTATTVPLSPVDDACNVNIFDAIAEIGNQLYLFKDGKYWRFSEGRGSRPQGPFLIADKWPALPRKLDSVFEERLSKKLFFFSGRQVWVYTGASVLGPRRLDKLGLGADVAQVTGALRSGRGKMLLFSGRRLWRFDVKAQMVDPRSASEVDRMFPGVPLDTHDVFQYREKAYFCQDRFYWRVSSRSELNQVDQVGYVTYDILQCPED

Row | Compound | IC50 [1] [nM] | IC50 [3] [nM] | IC50 [6] | IC50 [7] [nM] | IC50 [8] [nM] | other results
1 | O=C(O)[C@H]1[C@H](CN2C(=O)c3ccccc3C2=O)CC[C@@H]1S(=O)(=O)CCc1ccc(-c2ccc(Cl)cc2)cc1 | 808 | 39 | 5400 nM | 64 | 76 | MF [2]: 58%; MF [4]: 91%; No. of metastases [5]: 109; No. of metastases [9]: 78; Absorption [10]: 92%
2 | O=C(O)[C@H]1[C@H](CN2NNc3nc[nH]c3C2=O)CC[C@@H]1Sc1ccc(-c2ccc(Cl)cc2)cc1 | 682 | 642 | 6600 nM | 21 | 130 | –
3 | CSc1ccc(-c2ccc(S[C@H]3CC[C@@H](Cn4c(=O)nc5ccccn5c4=O)[C@@H]3C(=O)O)cc2)cc1 | 195 | 16 | 63000 nM | 305 | 14 | –
4 | O=C(O)[C@H]1[C@H](CN2C(=O)c3ccccc3C2=O)CC[C@@H]1Sc1ccc(-c2ccccc2)cc1 | 66 | 76 | 93 nM | 278 | 24 | –
5 | O=C(O)[C@H]1[C@H](Cn2nnc3ccccc3c2=O)CC[C@@H]1Sc1ccc(-c2nc3ccccc3s2)cc1 | 417 | 661 | > 1000 nM | 8000 | 829 | –
6 | O=C(O)[C@H]1[C@H](CN2C(=O)c3ccccc3C2=O)CC[C@@H]1SCCc1ccc(-c2ccc(F)cc2)cc1 | 248 | 26 | 6000 nM | 60 | 62 | Cmax [11]: 107 µg/mL; MF [2]: 55%; half-life [12]: 4 h; bioavailability [13]: 100%; MF [4]: 62%; No. of metastases [5]: 24.5; Cmax [14]: 40 µg/mL; No. of metastases [15]: 72; Cmax [16]: 130 µg/mL; half-life [17]: 3.5 h; bioavailability [18]: 93%; half-life [19]: 4 h; No. of metastases [9]: 32.5; No. of metastases [20]: 68; Absorption [10]: 90%
7 | O=C(O)[C@H]1[C@H](Cn2nnc3ccccc3c2=O)CC[C@@H]1Sc1ccc(-c2c[nH]nn2)cc1 | > 100000 | > 100000 | > 100000 nM | > 100000 | > 100000 | –
8 | O=C(O)[C@H]1[C@H](CN2C(=O)c3ccccc3C2=O)CC[C@@H]1SCc1ccc(-c2ccccc2)cc1 | 15 | 3800 | > 100000 nM | 3000 | 2800 | –
9 | O=C(O)[C@H]1[C@H](Cn2nnc3ccccc3c2=O)CC[C@@H]1S(=O)(=O)c1ccc(-c2ccc(Cl)cc2)cc1 | 1.8 | 512 | > 100000 nM | 694 | 83 | –
10 | O=C(O)[C@H]1[C@H](Cn2nc3ccccn3c2=O)CC[C@@H]1Sc1ccc(-c2ccc(Cl)cc2)cc1 | 32 | 37 | 10000 nM | 184 | 25 | –
11 | CN1C(=O)N(C[C@H](C(=O)NO)[C@@H](CC2CCCC2)C(=O)N2CCCCC2)C(=O)C1(C)C | – | 58 | – | – | 154 | –
12 | O=C(NO)C(CCn1nnc2ccccc2c1=O)CSc1ccc(-c2ccc(Cl)cc2)cc1 (stereo not drawn) | 1.2 | 0.5 | > 10000 nM | 10 | 0.06 | bioavailability [21]: < 30%
13 | O=C(O)[C@H]1[C@H](CN2C(=O)c3ccccc3C2=O)CC[C@@H]1SCCc1ccc(-c2ccc(Cl)cc2)cc1 | 129 | 13 | 50000 nM | 45 | 73 | MF [2]: 43%; MF [4]: 61%; No. of metastases [5]: 43; No. of metastases [15]: 69; No. of metastases [9]: 96; No. of metastases [20]: 64.5; Absorption [10]: 94%
14 | O=C(O)[C@H]1[C@H](CN2NNc3ccsc3C2=O)CC[C@@H]1Sc1ccc(-c2ccc(Cl)cc2)cc1 | 133 | 62 | 4400 nM | 216 | 20 | –
15 | N#Cc1ccc(-c2ccc(S[C@H]3CC[C@@H](Cn4c(=O)nc5ccccn5c4=O)[C@@H]3C(=O)O)cc2)cc1 | 31 | 31 | > 1000 nM | 103 | 20 | –
16 | O=C(O)[C@H]1[C@H](Cn2nnc3ccccc3c2=O)CC[C@@H]1Sc1ccc(-c2ccc(Cl)cc2)cc1 | – | – | > 100000 nM and 12000 nM | – | – | No. of metastases [22]: 39; Cmax [11]: 93 µg/mL; MF [2]: 74%; half-life [12]: 3 h; bioavailability [13]: 100%; MF [4]: 100%; Cmax [14]: 40 µg/mL; No. of metastases [23]: 45; No. of metastases [15]: 70; Cmax [16]: 203 µg/mL; half-life [17]: 3.4 h; bioavailability [18]: 69%; half-life [19]: 4 h; No. of metastases [9]: 30; No. of metastases [20]: 74.5; Absorption [10]: 95%
17 | CSc1ccc(-c2ccc(S[C@H]3CC[C@@H](Cn4nnc5ccccc5c4=O)[C@@H]3C(=O)O)cc2)cc1 | 13 | 4 | > 10000 nM | 21 | 5 | –
18 | O=C(O)[C@H]1[C@H](Cn2nc3n(c2=O)CCCCC3)CC[C@@H]1Sc1ccc(-c2ccc(Cl)cc2)cc1 | 5.1 | 3800 | > 10000 nM | 18000 | 1700 | –
19 | N#Cc1ccc(-c2ccc(S[C@H]3CC[C@@H](Cn4nnc5ccccc5c4=O)[C@@H]3C(=O)O)cc2)cc1 | 11 | 24 | > 10000 nM | 5 | 13 | –
20 | O=C(O)[C@H]1[C@H](CN2C(=O)c3ccccc3C2=O)CC[C@@H]1S(=O)(=O)CCc1ccc(-c2ccc(F)cc2)cc1 | 296 | 47 | – | 316 | 76 | –
21 | O=C(O)[C@H]1[C@H](Cn2nnc3ccccc3c2=O)CC[C@@H]1SCCc1ccc(-c2ccc(Cl)cc2)cc1 | 391 | 24 | > 70000 nM | 62 | 106 | MF [2]: 76%; MF [4]: 63%; No. of metastases [5]: 31; No. of metastases [15]: 65; No. of metastases [9]: 51; No. of metastases [20]: 80; Absorption [10]: 91%
22 | O=C(O)[C@H]1[C@H](CN2C(=O)c3ccccc3C2=O)CC[C@@H]1SCCc1ccc(-c2ccccc2)cc1 | 162 | 12 | 45000 nM | 26 | 46 | –
23 | O=C(O)[C@H]1[C@H](Cn2c(=O)nc3ccccn3c2=O)CC[C@@H]1Sc1ccc(-c2ccc(Cl)cc2)cc1 | 27 | 30 | > 10000 nM | 134 | 9 | –
24 | O=C(O)[C@H]1[C@H](Cn2nnc3ccccc3c2=O)CC[C@@H]1Sc1ccc(-c2ccncc2)cc1 | 275 | 341 | > 36000 nM | 1200 | 176 | –
25 | O=C(O)[C@@H]1[C@@H](Cn2nnc3ccccc3c2=O)CC[C@H]1Sc1ccc(-c2ccc(Cl)cc2)cc1 | 1.9 | 3000 | 67000 nM | 5200 | 743 | –
26 | CC1(C)NC(=O)N(C[C@@H]2CC[C@H](Sc3ccc(-c4ccc(Cl)cc4)cc3)[C@H]2C(=O)O)C1=O | 3.1 | 3300 | 70000 nM | 9400 | 572 | –
27 | O=C(O)[C@H]1[C@H](Cn2nnc3ccccc3c2=O)CC[C@@H]1S(=O)(=O)CCc1ccc(-c2ccc(Cl)cc2)cc1 | 2.8 | 132 | > 100000 nM | 253 | 383 | –
28 | O=C(O)[C@H]1[C@H](CN2C(=O)c3ccccc3S2(=O)=O)CC[C@@H]1Sc1ccc(-c2ccc(Cl)cc2)cc1 | 80 | 35 | 2100 nM | 474 | 13 | –
29 | O=C(O)[C@H]1[C@H](Cn2nnc3ccccc3c2=O)CC[C@@H]1Sc1ccc(-c2nccs2)cc1 | > 100000 | > 6000 | > 100000 nM | > 100000 | > 8000 | –
